Activity calls are given as the source filed them. The rule behind the calls is not given here.
Legend:
MDA-MB-231 = assay: Cell cycle arrest in human MDA-MB-231 cells assessed as accumulation at S phase at 5 uM after 24 hrs by propidium iodide staining-based flow cytometry (reference value: 20.15%); assay type: functional
KOPN-8 [1] = assay: Induction of apoptosis in human KOPN8 cells assessed as effect on Mcl-1 level at 0.5 uM after 3 hrs by Western blot analysis relative to control; assay type: functional
KOPN-8 [2] = assay: Induction of apoptosis in human KOPN8 cells assessed as late apoptotic cells at 5 uM after 24 hrs by Annexin V-FITC/propidium iodide staining-based flow cytometry (reference value: 9.5%); assay type: functional
How it was run: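 KOPN-8 cells were treated for 24 h, with a DMSO vehicle control and a staurosporine positive control. Cells were stained with FITC-Annexin V and propidium iodide and analysed by flow cytometry. Quadrant gating separated viable, early apoptotic, late apoptotic (Q2) and necrotic populations.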

[3] = target: T1, Retinoblastoma-associated protein (Homo sapiens) (UniProt P06400); assay: Inhibition of Rb phosphorylation in human KOPN8 cells assessed as ratio of phosphorylated Rb to total Rb levels at 0.5 uM after 24 hrs by Western blot analysis relative to control; assay type: cell-based
T1 sequence (whole entry): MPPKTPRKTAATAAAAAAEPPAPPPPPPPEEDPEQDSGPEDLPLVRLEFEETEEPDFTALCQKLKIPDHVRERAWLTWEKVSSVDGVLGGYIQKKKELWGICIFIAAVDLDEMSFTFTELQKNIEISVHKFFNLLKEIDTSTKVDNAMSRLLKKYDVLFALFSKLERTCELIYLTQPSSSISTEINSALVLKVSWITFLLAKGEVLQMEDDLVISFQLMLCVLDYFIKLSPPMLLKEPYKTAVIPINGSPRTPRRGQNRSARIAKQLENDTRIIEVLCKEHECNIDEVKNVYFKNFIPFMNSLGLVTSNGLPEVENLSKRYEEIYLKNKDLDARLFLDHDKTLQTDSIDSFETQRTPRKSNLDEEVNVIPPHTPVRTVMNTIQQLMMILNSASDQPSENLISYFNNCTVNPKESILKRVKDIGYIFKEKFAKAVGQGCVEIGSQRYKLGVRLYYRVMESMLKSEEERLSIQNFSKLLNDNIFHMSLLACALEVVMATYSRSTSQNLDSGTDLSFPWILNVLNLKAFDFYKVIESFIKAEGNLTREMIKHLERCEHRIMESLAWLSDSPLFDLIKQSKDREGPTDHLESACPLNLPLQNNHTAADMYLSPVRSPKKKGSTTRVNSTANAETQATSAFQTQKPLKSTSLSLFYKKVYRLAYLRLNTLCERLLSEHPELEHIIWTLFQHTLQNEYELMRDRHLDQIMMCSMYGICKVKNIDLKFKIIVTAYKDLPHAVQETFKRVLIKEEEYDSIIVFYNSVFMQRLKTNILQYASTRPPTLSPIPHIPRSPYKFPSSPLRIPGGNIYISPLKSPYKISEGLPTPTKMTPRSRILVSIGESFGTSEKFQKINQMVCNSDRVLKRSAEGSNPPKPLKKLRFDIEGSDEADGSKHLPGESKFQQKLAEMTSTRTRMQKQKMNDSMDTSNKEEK
How it was run: (§1)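 KOPN-8 cells were exposed to compound for 3 h and 24 h, with or without N-acetylcysteine added to a parallel set as antioxidant. Lysates were analysed by Western blot for cleaved PARP, Mcl-1, Ser-2-phosphorylated RNAPII CTD, cMyc, total Rb and pRb. Signals were compared against controls for dose-dependent change.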

KOPN-8 [4] = assay: Induction of apoptosis in human KOPN8 cells assessed as upregulation of cleaved PARP level at 0.5 uM after 24 hrs by Western blot analysis; assay type: functional, cell-based; how it was run: as §1
Homo sapiens [5] = organism: Homo sapiens; assay: Inhibition of RNA polymerase 2 C-terminal domain phosphorylation at Ser2 residue in human KOPN8 cells at 0.5 uM after 3 hrs by Western blot analysis relative to control; assay type: cell-based; how it was run: as §1
KOPN-8 [6] = assay: Effect on c-Myc expression in human KOPN8 cells at 10 uM after 24 hrs by Western blot analysis relative to control; assay type: functional
How it was run: (§2)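 KOPN-8 cells were treated at 10–100 µM final, with or without N-acetylcysteine co-addition, for 3 h and 24 h. Lysates were analysed by Western blot for PARP cleavage, Mcl-1, phospho-Ser2 RNAPII CTD, c-Myc, total Rb and pRb. Levels are relative to the vehicle control.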

Homo sapiens [7] = organism: Homo sapiens; assay: Inhibition of RNA polymerase 2 C-terminal domain phosphorylation at Ser2 residue in human KOPN8 cells at 100 uM pre-treated with NAC for 1 hr and measured after 3 hrs by Western blot analysis relative to control; assay type: cell-based; how it was run: as §1
Homo sapiens [8] = organism: Homo sapiens; assay: Inhibition of RNA polymerase 2 C-terminal domain phosphorylation at Ser2 residue in human KOPN8 cells at 30 uM pre-treated with NAC for 1 hr and measured after 24 hrs by Western blot analysis relative to control; assay type: cell-based; how it was run: as §1
KOPN-8 [9] = assay: Induction of apoptosis in human KOPN8 cells assessed as upregulation of cleaved PARP level at 100 uM pre-treated with NAC for 1 hr and measured after 24 hrs by Western blot analysis; assay type: functional, cell-based; how it was run: as §1
KOPN-8 [10] = assay: Effect on c-Myc expression in human KOPN8 cells at 30 uM pre-treated with NAC for 1 hr and measured after 24 hrs by Western blot analysis relative to control; assay type: functional
Homo sapiens [11] = organism: Homo sapiens; assay: Inhibition of RNA polymerase 2 C-terminal domain phosphorylation at Ser2 residue in human KOPN8 cells at 10 uM after 3 hrs by Western blot analysis relative to control; assay type: cell-based; how it was run: as §1
KOPN-8 [12] = assay: Cell cycle arrest in human KOPN8 cells assessed as accumulation at G2/M phase at 10 uM after 24 hrs by propidium iodide staining-based flow cytometry (reference value: 9.67%); assay type: functional
How it was run: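 KOPN-8 cells treated 24 h alongside a DMSO vehicle and a staurosporine (2.0 µM) positive control. Apoptosis was scored by FITC Annexin V / propidium iodide flow cytometry with quadrant gating (early, late apoptotic). DNA content was measured by PI staining to give the percentage of cells in G0/G1, S and G2/M. Groups were compared by t-test; error bars are SD.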

KOPN-8 [13] = assay: Effect on c-Myc expression in human KOPN8 cells at 10 uM pre-treated with NAC for 1 hr and measured after 24 hrs by Western blot analysis relative to control; assay type: functional
KOPN-8 [14] = assay: Induction of apoptosis in human KOPN8 cells assessed as effect on Mcl-1 level at 30 uM after 24 hrs by Western blot analysis relative to control; assay type: functional; how it was run: as §1
KOPN-8 [15] = assay: Induction of apoptosis in human KOPN8 cells assessed as upregulation of cleaved PARP level at 100 uM pre-treated with NAC for 1 hr and measured after 3 hrs by Western blot analysis; assay type: functional, cell-based; how it was run: as §1
KOPN-8 [16] = assay: Induction of apoptosis in human KOPN8 cells assessed as effect on Mcl-1 level at 10 uM after 3 hrs by Western blot analysis relative to control; assay type: functional; how it was run: as §2
KOPN-8 [17] = assay: Effect on c-Myc expression in human KOPN8 cells at 30 uM after 24 hrs by Western blot analysis relative to control; assay type: functional; how it was run: as §2
Homo sapiens [18] = organism: Homo sapiens; assay: Inhibition of RNA polymerase 2 C-terminal domain phosphorylation at Ser2 residue in human KOPN8 cells at 100 uM pre-treated with NAC for 1 hr and measured after 24 hrs by Western blot analysis relative to control; assay type: cell-based; how it was run: as §1

| fold change (FC) [3] | Structure (SMILES) | Activity (MDA-MB-231) [%] | fold change (FC) (KOPN-8 [1]) | Activity (KOPN-8 [2]) [%] | Activity (KOPN-8 [4]) | fold change (FC) (Homo sapiens [5]) | fold change (FC) (KOPN-8 [6]) | fold change (FC) (Homo sapiens [7]) | fold change (FC) (Homo sapiens [8]) | Activity (KOPN-8 [9]) | fold change (FC) (KOPN-8 [10]) | fold change (FC) (Homo sapiens [11]) | Activity (KOPN-8 [12]) [%] | fold change (FC) (KOPN-8 [13]) | fold change (FC) (KOPN-8 [14]) | Activity (KOPN-8 [15]) | fold change (FC) (KOPN-8 [16]) | fold change (FC) (KOPN-8 [17]) | fold change (FC) (Homo sapiens [18]) |
| --- | --- | --- | --- | --- | --- | --- | --- | --- | --- | --- | --- | --- | --- | --- | --- | --- | --- | --- | --- |
| 0.9 | CN(C)C(=O)c1cc2cnc(Nc3ccc(N4CCNCC4)cn3)nc2n1C1CCCC1 [RIBOCICLIB] | 4.64 | 0.9 | 67.4 | inactive | 0.8 | – | – | – | – | – | – | – | – | – | – | – | – | – |
| – | COc1ccc(-c2c(I)c(=O)c3c(OC)cc(OC)cc3n2S(=O)(=O)c2ccc(OC)cc2)cc1 | – | – | – | – | – | 1.3 | 1.6 | 0.7 | Active | 1 | 0.7 | 27.12 | 1.3 | 0.7 | inactive | 0.8 | 0.9 | 0.1 |
